According to ChEMBL document CHEMBL1144120, “In vitro evaluation of antifungal properties of phenylpropanoids and related compounds acting against dermatophytes” (1999):
In brackets after ≈: the same amount, converted by molar mass. Activity calls are given as the source filed them. No cut-off for these calls is given here.

How the values were obtained:
[1] = test system: Trichophyton mentagrophytes; test: Antifungal activity against Trichophyton mentagrophytes ATCC 9972 up to 50 ug/mL by agar dilution method; type: functional, organism-based
Outline: (§1)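 Dermatophytes were tested by agar dilution on Sabouraud chloramphenicol agar in 96-well plates. DMSO stock solutions were serially two-fold diluted into the medium to give final concentrations of 0.10–50 µg/mL, with DMSO not exceeding 2%. Each well received 5 µL of spore suspension.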

[2] = test system: Trichophyton rubrum; test: Antifungal activity against Trichophyton rubrum C 113 up to 50 ug/mL by agar dilution method; type: functional, organism-based; outline: as §1
[3] = test system: Epidermophyton floccosum; test: Antifungal activity against Epidermophyton floccosum C 114 up to 50 ug/mL by agar dilution method; type: functional, organism-based; outline: as §1
[4] = test system: Nannizzia gypsea; test: Antifungal activity against Microsporum gypseum C 115 by agar dilution method; type: functional; outline: as §1
[5] = test system: Trichophyton mentagrophytes; test: Antifungal activity against Trichophyton mentagrophytes ATCC by agar dilution method; type: functional; outline: as §1
[6] = test system: Trichophyton rubrum; test: Antifungal activity against Trichophyton rubrum C 113 by agar dilution method; type: functional; outline: as §1
[7] = test system: Epidermophyton floccosum; test: Antifungal activity against Epidermophyton floccosum C 114 by agar dilution method; type: functional; outline: as §1
[8] = test system: Candida albicans; test: Antifungal activity against Candida albicans ATCC 10231 by agar dilution method; type: functional, organism-based
Outline: (§2)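 Sabouraud chloramphenicol agar dilution in 96-well plates. Strains were grown on Sabouraud chloramphenicol agar slants for 48 h at 30 °C and suspended in sterile distilled water, adjusted to 10^6 viable cells/mL. DMSO stocks were serially two-fold diluted into the agar to give 0.10–50 µg/mL, with DMSO ≤2% final. 5 µL inoculum per well; incubated 24, 48 or 72 h at 30 °C per control growth; MIC recorded.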

[9] = test system: Saccharomyces cerevisiae; test: Antifungal activity against Saccharomyces cerevisiae ATCC 9763 by agar dilution method; type: functional, organism-based; outline: as §2
[10] = test system: Cryptococcus neoformans; test: Antifungal activity against Cryptococcus neoformans ATCC 32264 by agar dilution method; type: functional, organism-based; outline: as §2
[11] = test system: Aspergillus flavus; test: Antifungal activity against Aspergillus flavus ATCC 9170 by agar dilution method; type: functional, organism-based; outline: as §2
[12] = test system: Aspergillus fumigatus; test: Antifungal activity against Aspergillus fumigatus ATCC 26934 by agar dilution method; type: functional, organism-based; outline: as §2
[13] = test system: Aspergillus niger; test: Antifungal activity against Aspergillus niger ATCC 9029 by agar dilution method; type: functional, organism-based; outline: as §2
[14] = test system: Microsporum canis; test: Antifungal activity against Microsporum canis C 112 by agar dilution method; type: functional; outline: as §1
[15] = test system: Microsporum canis; test: Antifungal activity against Microsporum canis C 112 up to 50 ug/mL by agar dilution method; type: functional, organism-based; outline: as §1
[16] = test system: Nannizzia gypsea; test: Antifungal activity against Microsporum gypseum C 115 up to 50 ug/mL by agar dilution method; type: functional, organism-based; outline: as §1

Row | SMILES | Activity [1] | Activity [2] | Activity [3] | MIC [4] | MIC [5] | MIC [6] | MIC [7] | Activity [8] | Activity [9] | Activity [10] | Activity [11] | Activity [12] | Activity [13] | MIC [14] | Activity [15] | Activity [16]
1 | C=CCc1ccc(OC)c(OC)c1 [METHYLEUGENOL] | inactive | inactive | inactive | > 50 µg/mL | > 50 µg/mL | > 50 µg/mL | > 50 µg/mL | inactive | inactive | inactive | inactive | inactive | inactive | > 50 µg/mL | inactive | inactive
2 | CCC(O)c1ccc(OC)c(OC)c1 (centres undefined) | inactive | inactive | inactive | > 50 µg/mL | > 50 µg/mL | > 50 µg/mL | 50 µg/mL (≈ 255 µM) | inactive | inactive | inactive | inactive | inactive | inactive | > 50 µg/mL | inactive | inactive
3 | CC(Cl)C(=O)c1cc2ccccc2c2ccccc12 (centres undefined) | inactive | inactive | inactive | 10 µg/mL (≈ 37.2 µM) | 3 µg/mL (≈ 11.2 µM) | 1.5 µg/mL (≈ 5.58 µM) | 15 µg/mL (≈ 55.8 µM) | inactive | inactive | inactive | inactive | inactive | inactive | 3 µg/mL (≈ 11.2 µM) | – | inactive
4 | COc1cc(C(=O)C(C)Cl)cc(OC)c1OC (centres undefined) | inactive | inactive | inactive | 12.5 µg/mL (≈ 48.3 µM) | 15 µg/mL (≈ 58 µM) | 10 µg/mL (≈ 38.7 µM) | 0.5 µg/mL (≈ 1.93 µM) | inactive | inactive | inactive | inactive | inactive | inactive | 6.25 µg/mL (≈ 24.2 µM) | inactive | inactive
5 | CC(Br)C(=O)C1CCCCC1 (centres undefined) | – | – | – | > 50 µg/mL | 50 µg/mL (≈ 228 µM) | > 50 µg/mL | > 50 µg/mL | inactive | inactive | inactive | inactive | inactive | inactive | > 50 µg/mL | – | –
6 | CC(C)C(=O)c1ccc2ccccc2c1 | inactive | inactive | inactive | 25 µg/mL (≈ 126 µM) | 25 µg/mL (≈ 126 µM) | > 50 µg/mL | 40 µg/mL (≈ 202 µM) | inactive | inactive | inactive | inactive | inactive | inactive | 40 µg/mL (≈ 202 µM) | inactive | inactive
7 | CC(C)C(O)c1cc2ccccc2c2ccccc12 (centres undefined) | – | – | – | 6.25 µg/mL (≈ 25 µM) | 6.25 µg/mL (≈ 25 µM) | 10 µg/mL (≈ 39.9 µM) | 10 µg/mL (≈ 39.9 µM) | inactive | inactive | inactive | inactive | inactive | inactive | 6.25 µg/mL (≈ 25 µM) | – | –
8 | CCC(O)c1cc(OC)c(OC)c(OC)c1 (centres undefined) | inactive | inactive | inactive | > 50 µg/mL | > 50 µg/mL | > 50 µg/mL | 50 µg/mL (≈ 221 µM) | inactive | inactive | inactive | inactive | inactive | inactive | 50 µg/mL (≈ 221 µM) | inactive | inactive
9 | CC(=O)N1CCN(c2ccc(OCC3COC(Cn4ccnc4)(c4ccc(Cl)cc4Cl)O3)cc2)CC1 (centres undefined) [KETOCONAZOLE] | – | – | – | 6.25 µg/mL (≈ 11.8 µM) | 12.5 µg/mL (≈ 23.5 µM) | 15 µg/mL (≈ 28.2 µM) | 25 µg/mL (≈ 47 µM) | inactive | inactive | inactive | inactive | inactive | inactive | 15 µg/mL (≈ 28.2 µM) | – | –
10 | CCC(=O)c1ccc(OC)cc1 | inactive | inactive | inactive | > 50 µg/mL | > 50 µg/mL | > 50 µg/mL | > 50 µg/mL | inactive | inactive | inactive | inactive | inactive | inactive | > 50 µg/mL | inactive | inactive
